Rows were chosen to be rich in hits. Some 0.7% of all compounds tested hit in one or more screens of this group.
Vif imaging: HIV Vif self-association inhibitors, primary screen, imaging, HEK293T, single point; HEK293T cells, Vif self-association by quenched fluorescence, 24 h; inhibition, % at 7.49 µM; 340,000 tested, 0.35% active; AID 602346, 2012; in the data active = inhibition above about 50%, passing the limit was not always enough; inconclusive = no clear call, values can overlap the other calls; inactive = below about 31%
N-glyco inh: increase of ERlucT glycosylation luciferase signal, primary screen, N-linked glycosylation inhibitor project, D54 ERlucT cells, luminescence, set 2 | 360,000 tested, 0.23% active | reporter increase, % at 12.5 µM | D54 ERlucT glycosylation luciferase reporter, 24 h; percent of 100 nM tunicamycin response;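 active = mean luciferase reporter signal, scaled so untreated is 0 and the glycosylation-blocking control 100, at or above a set limit in every replicate; inconclusive = mean reaches the limit but not every replicate does; inactive = mean below the limit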;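 note: luciferase carries N-glycosylation sites so blocking glycosylation raises the light; 0% = median of neutral control wells and 100% = median of 100 nM tunicamycin wells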
GC-B act: human GC-B receptor activators, primary screen, HEK293 GC-B cells, cGMP TR-FRET, EC30 CNP. 370,000 tested, 0.11% active. activation, % at 10 µM. Atrial natriuretic peptide receptor 2 (Homo sapiens), P20594. 0% at EC30 CNP, 100% saturating CNP;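 active = activation at 10 µM reaching about 35% in either raw or pattern-adjusted values, limit read from the data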
NPR1 activator: GC-A stimulated cGMP production enhancers – HEK293 GC-A cells, cGMP TR-FRET, EC30 ANP, primary screen. 370,000 tested, 0.14% active. activation, % at 10 µM. Atrial natriuretic peptide receptor 1 (Homo sapiens), P16066. 0% at EC30 ANP, 100% saturating ANP; in the data active = activation above about 40%
Target sequence (P16066 whole entry, looked up): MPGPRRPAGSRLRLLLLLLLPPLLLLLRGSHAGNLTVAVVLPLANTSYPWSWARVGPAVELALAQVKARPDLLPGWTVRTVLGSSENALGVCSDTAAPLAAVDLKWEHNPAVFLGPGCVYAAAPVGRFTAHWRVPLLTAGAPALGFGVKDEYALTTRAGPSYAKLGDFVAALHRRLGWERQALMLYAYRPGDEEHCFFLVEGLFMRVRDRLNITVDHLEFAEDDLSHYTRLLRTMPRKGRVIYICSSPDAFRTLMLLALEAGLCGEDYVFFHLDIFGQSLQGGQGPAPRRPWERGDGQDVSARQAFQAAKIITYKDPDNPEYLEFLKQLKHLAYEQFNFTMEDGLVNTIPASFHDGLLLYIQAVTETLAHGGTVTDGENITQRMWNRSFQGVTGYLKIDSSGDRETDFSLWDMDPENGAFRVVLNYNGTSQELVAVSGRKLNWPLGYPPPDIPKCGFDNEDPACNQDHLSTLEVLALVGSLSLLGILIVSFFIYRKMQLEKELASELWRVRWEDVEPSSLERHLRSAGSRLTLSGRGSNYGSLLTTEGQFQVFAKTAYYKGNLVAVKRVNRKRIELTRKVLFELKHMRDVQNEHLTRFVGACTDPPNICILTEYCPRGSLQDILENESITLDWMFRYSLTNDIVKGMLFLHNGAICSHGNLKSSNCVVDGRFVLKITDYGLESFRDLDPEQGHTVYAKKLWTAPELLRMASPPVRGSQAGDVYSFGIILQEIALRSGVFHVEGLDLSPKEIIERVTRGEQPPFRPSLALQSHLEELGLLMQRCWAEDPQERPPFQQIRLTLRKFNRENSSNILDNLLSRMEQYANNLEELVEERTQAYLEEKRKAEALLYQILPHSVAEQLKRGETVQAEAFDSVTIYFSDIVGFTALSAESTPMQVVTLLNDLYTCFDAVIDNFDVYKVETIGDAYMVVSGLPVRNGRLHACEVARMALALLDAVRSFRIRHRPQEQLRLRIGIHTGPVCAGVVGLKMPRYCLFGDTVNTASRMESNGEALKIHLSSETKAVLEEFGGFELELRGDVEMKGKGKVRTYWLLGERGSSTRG
CaV13 FRET inh: Disruptors of the CACNA1D IQ motif to Ca2+-dependent inactivation inhibitor domain association, primary screening, Förster resonance energy transfer in intact living …; HEK cells, CFP/YFP FRET ICDI-IQ, plate reader, 10 min; percent FRET-ratio fall versus neutral wells; inhibition, % at 12.3 µM; 340,000 tested, 0.098% active; AID 743397;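 active = mean replicate inhibition of at least 30% and at least 1% of replicates passing that level; inconclusive = only one of the two criteria is met; inactive = neither criterion is met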;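 note: 0% = median of the neutral control wells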
Xi reactivation: activators of inactive X chromosome reactivation, primary screen, imaging, XiGFP fibroblasts, GFP high-content imaging, set 2; XiGFP mouse fibroblasts, % GFP-positive cells imaging, 3 d; cells co-treated with 5-aza-dC sensitizer; scaled so ellipticine positive control = 100%; activation, % at 7.58 µM; 360,000 tested, 0.055% active; AID 743238, 2013;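 active = mean normalized replicate activation at least 10% and every replicate at or above 10%; inconclusive = only one of the two criteria met; inactive = mean below 10% and not all replicates reach 10%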;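 note: 0% = median of on-plate neutral control wells and 100% = ellipticine 6 µM median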
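material = 68-5-11 XiGFP fibroblast line | medium = DMEM plus 5-aza-dC sensitizer | schedule = 3 days compound exposure | benchmarks = positive control ellipticine, 6 µM final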
The depositor's hits bear a star; ? = inconclusive; . = no result given.

SMILES | Vif imaging | N-glyco inh | GC-B act | NPR1 activator | CaV13 FRET inh | Xi reactivation
CC(=O)OCCCNc1cc(Sc2nc3ccccc3s2)c2nonc2c1[N+](=O)[O-] | -1.5 | 4.0 | . | . | . | .
COc1ccc(/C=C/C(=O)OCCCN(C)C)cc1 | 3.4 | -2.1 | 3.5 | 0.1 | -3.6 | -0.1
Cc1ccc2c(c1)[C@H]1[C@H](CO2)[C@H](c2ccccc2)[C@]2(C)C(=O)Nc3cc(F)c(F)cc3C(=O)N12 | -3.7 | 11.3 | -7.8 | -7.8 | -5.8 | 0.0
COc1cc(C(=O)NC2CCN(C)CC2)ccc1Nc1ncc2c(n1)N(Cc1ccccc1)CCC(=O)N2C | -0.1 | 104.8* | 37.7* | 33.1 | -4.3 | -0.2
C[C@@H]1CN([C@H](C)CO)C(=O)c2cc(NS(=O)(=O)c3ccc(F)cc3)ccc2O[C@@H]1CN(C)S(=O)(=O)c1ccc(F)cc1 | . | . | . | . | . | 0.3
C[C@H](CO)N1C[C@H](C)[C@H](CN(C)C(=O)CN(C)C)Oc2cc(C#CC(C)(C)O)ccc2S1(=O)=O | . | . | . | . | . | 0.1
O=C(Cn1ncc2c3ccccc3n(Cc3ccccc3F)c2c1=O)NCC1CCCO1 (stereo not drawn) | 0.6 | 1.6 | 36.0* | 31.0 | -2.6 | -0.1
COc1ccccc1N1CCN(S(=O)(=O)c2ccc(-c3ccc(=O)[nH]n3)o2)CC1 | -4.6 | -0.3 | -6.5 | -2.9 | -10.8 | 0.0
C=CCn1c(SCC(=O)Nc2cc(C)on2)nc2c([nH]c3ccccc32)c1=O | . | . | -5.4 | 23.2 | -6.4 | 0.0
CCc1cccc(C)c1NC(=S)NCc1ccc2c(c1)cc(C)n2C | 7.0 | -4.9 | 1.0 | -0.5 | 57.1* | -0.3
CN1CCN(C(=O)C[C@H]2CC[C@@H]3[C@H](COC[C@@H](O)CN3Cc3ccc4c(c3)OCO4)O2)CC1 | . | . | . | . | . | 0.2
CN(c1ccc(O)cc1)c1nc(O)c(C2=c3ccccc3=NC2=O)s1 | -8.6 | 10.0 | -5.5 | 40.7* | -2.8 | 0.0
Cc1c(-c2cccc(Cl)c2)nc2ccccc2c1C(=O)OC/C(O)=C(\C#N)c1nc2ccccc2[nH]1 | -4.1 | 63.2* | 8.3 | 1.1 | 5.1 | 0.2
COC(=O)c1cn(C(=O)/C=C/c2ccc(OC)c(OC)c2)c2ccccc12 | 4.7 | 36.4* | 1.0 | 0.3 | -4.3 | 0.0
O=C(O)C[C@@H]1CC[C@H](NC(=O)Nc2ccccc2)[C@@H](CO)O1 | . | . | . | . | . | -0.5
COc1cccc(-c2cc(=O)c3cc(NC(=O)c4ccc(Cl)cc4)ccc3[nH]2)c1 | -1.3 | 16.9 | -3.1 | -3.4 | 3.5 | 0.0
OC[C@H]1[C@H](c2ccc(C#Cc3ccccc3)cc2)[C@@H]2CN(Cc3cncnc3)CCCCN12 | . | . | . | . | . | 0.1
CCN1C(=O)CC(c2ccccc2)N(C2CCCC2)c2nc(Nc3ccc(C(=O)NC4CCN(C)CC4)cc3OC)ncc21 (stereo not drawn) | -0.9 | 59.8* | . | . | . | .
O=C(NCC[C@@H]1CC[C@H](NC(=O)C2CC2)[C@@H](CO)O1)Nc1ccc(Cl)cc1 | . | . | . | . | . | 0.0
O=C(NCCN1CCNCC1)c1ccccc1O | 61.7* | -1.2 | -0.5 | 0.8 | -17.9 | 0.0
O=C(Nc1cc(F)ccc1F)N[C@@H]1CC[C@H](CCNC(=O)c2cnccn2)O[C@@H]1CO | . | . | . | . | . | -0.4
COc1cc(Nc2nc3c(N)cc(C(F)(F)F)cc3nc2-c2ccccc2)cc(OC)c1OC | 5.6 | 26.3* | -0.1 | -6.6 | -9.6 | 0.0
Cc1nc(-c2ccc(O)c(O)c2)cs1 | 67.3* | -1.0 | 9.3 | 9.2 | -7.0 | .
CCOC(=O)c1ccc(NC(=O)CC2SC3=NCCN3C2=O)cc1 (stereo not drawn) | 27.2 | 0.5 | 2.0 | -5.2 | 8.1 | 0.3
CCOC(=O)C1CCN(C(=O)c2ccc3c(=O)n4nc(Nc5ccccc5)sc4nc3c2)CC1 | . | 3.1 | 40.3* | 34.2 | -12.4 | 0.0
SMILES | Vif imaging | N-glyco inh | GC-B act | NPR1 activator | CaV13 FRET inh | Xi reactivation
COc1cc(NC(=O)COc2ccccc2C)ccc1NC(=O)c1ccco1 | -8.2 | 1.3 | -11.8 | 1.0 | -5.9 | -0.1
CCOc1ccc(NC(=O)CN(C)C(=O)c2cc(S(=O)(=O)N3CCCCC3)ccc2Cl)cc1OCC | 92.3* | 0.7 | 1.6 | 2.4 | -6.0 | 0.1
C=CCn1c(C)cc(C(=O)Cn2ncc(Cl)c(Cl)c2=O)c1C | 15.9 | 4.9 | 48.9* | 38.3 | -5.4 | 2.0
O=C(OC1CCOC1=O)c1cc(-c2cccs2)nc2ccccc12 (stereo not drawn) | 9.2 | 1.3 | 8.2 | 50.8* | -4.7 | 0.3
O=C(Nc1cccc(C(F)(F)F)c1)c1cc(S(=O)(=O)N2CCCCC2)ccc1N1CCOCC1 | 18.6 | -6.0 | 2.9 | -5.8 | -2.8 | .
O=[N+]([O-])c1ccccc1-c1ccc(/C=N/n2cnnc2)o1 | . | 0.0 | -13.3 | -1.4 | -7.5 | .
COC(=O)COc1ccc2c(-c3ccc(OC)cc3)cc(=O)oc2c1 | -8.5 | 0.2 | 22.5 | 60.9* | -0.5 | .
Cc1ccc(C(=O)CCS(=O)(=O)c2ccc(Cl)cc2)cc1 | -0.6 | 1.1 | -9.6 | 52.4* | -6.4 | 1.1
Cc1ccc(S(=O)(=O)N(C)C[C@@H]2Oc3ccc(NC(=O)Nc4ccc(F)cc4)cc3CC(=O)N([C@@H](C)CO)C[C@@H]2C)cc1 | . | . | . | . | . | 0.1
O=C(Cn1ncc(Cl)c(Cl)c1=O)c1ccc(Cl)cc1 | -1.3 | 10.8 | 21.7 | 70.5* | -5.5 | .
CN(C)CCNc1cccc2sc3ccc(O)cc3c(=O)c12 | 2.4 | 106.7* | 3.2 | 0.2 | -0.9 | 0.8
CO[C@H]1CN(C)C(=O)c2cc(NC(C)=O)ccc2OC[C@@H](C)N(C(=O)C2CC2)C[C@@H]1C | . | . | . | . | . | -0.6
CN1C(=O)CSc2ccc(NC(=O)Nc3ccccn3)cc21 | -5.1 | 31.2* | 5.3 | 4.1 | -9.0 | .
Cn1c(=O)cc2c3c(c(N4CCCCC4)ccc31)C(=O)c1ccccc1-2 | -11.4 | 27.8* | 2.4 | 14.7 | -4.8 | 0.1
CC(=O)Oc1ccc2cc(-c3nc4ccccc4n3C)c(=O)oc2c1 | 0.7 | -0.1 | 5.3 | 12.7 | 33.0* | .
Cc1ccc(S(=O)(=O)Nc2ccc3c(c2)C(=O)N([C@@H](C)CO)C[C@@H](C)[C@@H](CN(C)C(=O)c2ccncc2)OCCCC[C@H](C)O3)cc1 | . | . | . | . | . | 0.1
Nc1c(C(=O)O)cnc2nc(N3CCOCC3)nn12 | -1.1 | 3.9 | -0.1 | -0.3 | 7.8 | 0.1
COc1ccccc1-c1ccc2c(c1)O[C@@H](CN(C)Cc1ccc3c(c1)OCO3)[C@@H](C)CN([C@H](C)CO)S2(=O)=O | . | . | . | . | . | -0.1
CCC(=O)c1ccc(OCC(=O)Nc2nn3cnnc3s2)cc1 | 68.1* | 0.7 | 0.9 | 0.6 | -0.8 | .
Cc1onc(-c2ccccc2)c1C(=O)N1CCN(S(=O)(=O)c2ccc(OC(F)(F)F)cc2)CC1 | -4.0 | -0.7 | 7.4 | 0.6 | -2.7 | 0.3
